The subject of assay [1] is Coxsackievirus B3. Description: Antiviral activity against coxsackievirus B3 in HeLa S3 cells assessed as reduction in viral titer. The assay is classed as functional, organism-based. In a few lines:
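HeLa S3 cells were pretreated with compound for 1 h, then infected with 10⁶ PFU CVB3 (high MOI). After 15 min of virus association, fresh medium containing compound was added and infection continued for 6 h. Cell-associated virus was titered by plaque assay. Cytotoxicity was checked separately after 7 h of treatment plus 24 h of recovery without compound.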

Assay [2] relates to HeLa. Description: Viability of human HeLa S3 cells. The assay is classed as functional. The arrangement: concentration or dose not given beside the values. The gist of the method: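 HeLa S3 cells exposed to compound for 7 h, then allowed to recover without compound for 24 h; viability recorded at four concentrations.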
Assay [3] has as its system Enterovirus C. Description: Antiviral activity against poliovirus in HeLa S3 cells assessed as reduction in viral titer. The assay is classed as functional, organism-based. In a few lines: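 HeLa S3 cells pretreated with compound 1 h, then infected with 10⁶ PFU poliovirus (high MOI); after 15 min adsorption, fresh medium containing compound added and infection run a further 6 h. Cell-associated virus titered by plaque assay.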

The target in assay [4] is Genome polyprotein (Human poliovirus 1 Mahoney, UniProt P03300). Description: Binding affinity to poliovirus RNA dependent RNA polymerase. The arrangement: species or system Enterovirus C. The gist of the method:
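Purified poliovirus RdRP complexed with ³²P end-labeled symmetrical 10-mer RNA primer-template (S/S–G); nucleotide incorporation opposite G followed, products separated by denaturing PAGE; Kd and kpol derived from incorporation kinetics.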

Assay [5] relates to Human immunodeficiency virus 1. Description: Antiviral activity against HIV1. It counts as functional, organism-based.
Assay [6] has as its system Human alphaherpesvirus 2. Description: Antiviral activity against herpes simplex virus 2. The assay is classed as functional, organism-based.
For assay [7], the system named is Human alphaherpesvirus 1. Description: Antiviral activity against herpes simplex virus 1. It counts as functional, organism-based.

Each structure is given as a SMILES string. Calls of active or inactive are those of the source. The calls are words filed in the database; no cut-off is given here.

Chain of Genome polyprotein (P03300 1749-2209 limits assumed): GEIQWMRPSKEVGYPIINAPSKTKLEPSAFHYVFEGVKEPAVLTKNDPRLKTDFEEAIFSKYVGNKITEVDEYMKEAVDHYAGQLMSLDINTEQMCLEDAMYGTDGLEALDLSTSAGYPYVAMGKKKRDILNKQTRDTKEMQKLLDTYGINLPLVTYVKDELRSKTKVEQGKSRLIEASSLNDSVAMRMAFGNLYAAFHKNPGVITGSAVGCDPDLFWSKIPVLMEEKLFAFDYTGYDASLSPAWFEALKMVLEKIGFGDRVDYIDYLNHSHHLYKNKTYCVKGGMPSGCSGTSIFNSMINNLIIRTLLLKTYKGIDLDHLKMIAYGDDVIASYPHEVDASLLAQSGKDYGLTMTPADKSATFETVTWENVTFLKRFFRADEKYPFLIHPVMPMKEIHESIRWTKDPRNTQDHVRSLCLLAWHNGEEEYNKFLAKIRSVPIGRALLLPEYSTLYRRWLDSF

`Nc1nc(=O)n([C@@H]2O[C@H](CO)[C@@H](O)[C@H]2O)cc1[N+](=O)[O-]`: the outcome in assay [1] and in assay [3] was Active. Moreover, in assay [2], the Activity is given as 80%.

As for `Nc1cn([C@@H]2O[C@H](CO)[C@@H](O)[C@H]2O)c(=O)nc1N`, the outcome in assay [1] and in assay [3] was Active. For the same compound, the Activity in assay [2] turned out to be 62%.

In turn, `Nc1nc(=O)n([C@@H]2O[C@H](CO)[C@@H](O)[C@H]2O)cc1O` returned an Activity in assay [2] of 36%.

In the case of `NC(=O)c1ncn([C@@H]2O[C@H](CO)[C@@H](O)[C@H]2O)n1` [RIBAVIRIN], the Activity result in assay [1] is “Dose-dependent effect”; in assay [2], 70%; in assay [3], “Dose-dependent effect”.

In turn, `Nc1nc(=O)n([C@@H]2O[C@H](CO)[C@@H](O)[C@H]2O)cc1Br` came in with an Activity in assay [2] of 63%.

`Nc1nc(=O)n([C@H]2C[C@H](O)[C@@H](CO)O2)cc1Br`: the result in assay [1] and in assay [3] was inactive. This compound also displayed an Activity in assay [2] of 93%.

Take `Nc1nc(=O)n([C@@H]2O[C@H](CO[P@@](=O)(O)O[P@](=O)(O)OP(=O)(O)O)[C@@H](O)[C@H]2O)cc1[N+](=O)[O-]`: the Kd in assay [4] was found to be 1080 nM.

`Nc1nc(=O)n([C@H]2C[C@H](O)[C@@H](CO)O2)cc1[N+](=O)[O-]`: the result in assay [5], in assay [6] and in assay [7] was Active.

`Nc1nc(=O)n([C@H]2C[C@H](O)[C@@H](CO)O2)cc1O`: the result in assay [1] and in assay [3] was inactive. This compound also showed an Activity in assay [2] of 82%.

As a reminder, the Kd is the constant that tells how readily two partners part at equilibrium.
